In ChEMBL document CHEMBL4396931, “Fluorescent analogs of peptoid-based HDAC inhibitors: Synthesis, biological activity and cellular uptake kinetics” (Bioorg Med Chem, 2019):
pIC50: −log10 of the molar value. The source made the active and inactive calls. No cut-off for these calls is given here.

What was measured:
OE33 = experiment: Antiproliferative activity against human OE33 cells assessed as reduction in cell viability incubated for 72 hrs by presto blue assay; format: functional
How it was run: (§1)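 3500 cells per well seeded and grown 24 h, then exposed to compound for 72 h. Viability read with PrestoBlue reagent per manufacturer's protocol, and GI50 taken from this.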

OE19 = experiment: Antiproliferative activity against human OE19 cells assessed as reduction in cell viability incubated for 72 hrs by presto blue assay; format: functional; how it was run: as §1
[1] = Drug uptake in human OE19 cells assessed as increase in fluorescence intensity at 1.25 uM measured for every 10 sec for 30 mins by fluorescence based assay; format: ADME, cell-based; settings: oe19, 0.5 h
How it was run: (§2)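 Cells exposed to 1.25 µM compound, fluorescence recorded at Ex 370 nm / Em 530 nm every 10 s for 30 min on an epifluorescence microscope (40× objective). Treatment started 1 min before recording. Representative images taken at 15 min.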

[2] = Drug uptake in human OE33 cells assessed as increase in fluorescence intensity at 1.25 uM measured after 15 mins by microscopic method; format: ADME, cell-based; settings: oe33, 0.25 h; how it was run: as §2
[3] = target: T1, Protein deacetylase HDAC6 (Homo sapiens, UniProt Q9UBN7); experiment: Inhibition of recombinant human full length C-terminal GST-tagged HDAC6 expressed in baculovirus infected Sf9 cells using ZMAL as substrate incubated for 90 mins by fluorometric method
T1 sequence (Q9UBN7 whole entry): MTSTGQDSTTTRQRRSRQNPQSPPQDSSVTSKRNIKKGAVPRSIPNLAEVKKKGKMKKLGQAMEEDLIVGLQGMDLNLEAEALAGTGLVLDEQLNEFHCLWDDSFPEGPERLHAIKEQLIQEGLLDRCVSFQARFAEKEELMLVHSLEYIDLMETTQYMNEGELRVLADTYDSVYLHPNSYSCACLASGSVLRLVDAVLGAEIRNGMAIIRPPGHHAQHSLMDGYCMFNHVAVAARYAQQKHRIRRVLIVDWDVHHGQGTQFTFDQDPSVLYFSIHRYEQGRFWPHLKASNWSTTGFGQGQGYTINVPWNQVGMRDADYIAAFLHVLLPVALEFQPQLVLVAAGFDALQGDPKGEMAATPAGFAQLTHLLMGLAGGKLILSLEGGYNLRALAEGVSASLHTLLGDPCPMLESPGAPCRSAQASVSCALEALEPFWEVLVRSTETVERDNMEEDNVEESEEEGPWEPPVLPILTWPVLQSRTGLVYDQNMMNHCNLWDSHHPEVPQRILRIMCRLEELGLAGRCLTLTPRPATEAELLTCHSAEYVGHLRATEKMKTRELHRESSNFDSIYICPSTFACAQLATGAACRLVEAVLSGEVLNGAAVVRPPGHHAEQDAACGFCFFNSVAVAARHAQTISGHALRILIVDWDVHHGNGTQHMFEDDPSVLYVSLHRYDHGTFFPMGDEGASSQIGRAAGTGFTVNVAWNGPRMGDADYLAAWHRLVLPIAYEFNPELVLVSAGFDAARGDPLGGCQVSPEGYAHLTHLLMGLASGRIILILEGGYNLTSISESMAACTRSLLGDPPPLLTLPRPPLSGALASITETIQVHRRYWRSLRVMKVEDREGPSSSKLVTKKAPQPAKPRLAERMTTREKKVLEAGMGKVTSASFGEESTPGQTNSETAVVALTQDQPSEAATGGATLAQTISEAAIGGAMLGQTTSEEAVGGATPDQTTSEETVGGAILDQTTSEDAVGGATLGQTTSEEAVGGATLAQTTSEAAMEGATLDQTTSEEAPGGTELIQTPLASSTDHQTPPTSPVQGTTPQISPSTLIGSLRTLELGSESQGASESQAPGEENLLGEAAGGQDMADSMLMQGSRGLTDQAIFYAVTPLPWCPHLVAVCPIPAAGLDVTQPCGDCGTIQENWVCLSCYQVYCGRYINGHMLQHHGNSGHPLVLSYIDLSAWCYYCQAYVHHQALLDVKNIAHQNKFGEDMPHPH

[4] = target: T2, Histone deacetylase (Homo sapiens) (UniProt Q13547+O15379+Q9UBN7+Q92769+Q9UQL6+Q8WUI4+Q9BY41+Q96DB2+P56524+Q9UKV0+Q969S8); experiment: Inhibition of HDAC in human OE19 cells assessed as increase in histone H3 acetylation at 2.25 uM incubated for 48 hrs by Western blot analysis; format: cell-based
How it was run: (§3)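 500,000 OE33 or 750,000 OE19 cells treated 48 h. Histones isolated, 5 µg nuclear extract run on 15% SDS-PAGE and blotted. Probed overnight at 4 °C with anti-acetyl-histone H3 (Lys9) and anti-histone H3, compared with untreated controls.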

[5] = target: Histone deacetylase 3/Nuclear receptor corepressor 2 (HDAC3/NCoR2) (Homo sapiens, UniProt O15379); experiment: Inhibition of recombinant human C-terminal GST/His-tagged HDAC3 (1 to 428 residues) co-expressed with human N-terminal GST-tagged NCOR2 (395 to 489 residues) in baculovirus infected Sf9 cells using ZMAL as substrate incubated for 90 mins by fluorometric method
Sequence of Histone deacetylase 3/Nuclear receptor corepressor 2 (HDAC3/NCoR2) (O15379 whole entry, the tested form may be a part): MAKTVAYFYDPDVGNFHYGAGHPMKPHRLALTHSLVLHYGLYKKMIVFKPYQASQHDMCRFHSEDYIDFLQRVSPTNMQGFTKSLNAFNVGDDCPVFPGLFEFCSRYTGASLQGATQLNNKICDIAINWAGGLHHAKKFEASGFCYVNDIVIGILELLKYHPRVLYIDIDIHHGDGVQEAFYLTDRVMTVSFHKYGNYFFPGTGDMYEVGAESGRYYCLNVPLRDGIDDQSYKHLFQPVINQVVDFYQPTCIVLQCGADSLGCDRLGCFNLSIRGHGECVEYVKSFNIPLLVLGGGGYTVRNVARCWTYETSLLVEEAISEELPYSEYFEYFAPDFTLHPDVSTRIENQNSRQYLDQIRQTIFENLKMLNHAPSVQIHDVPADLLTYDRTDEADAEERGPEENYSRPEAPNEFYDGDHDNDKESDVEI
Sequence of Histone deacetylase 3/Nuclear receptor corepressor 2 (HDAC3/NCoR2) (Q9Y618 whole entry, further chain, the tested form may be a part): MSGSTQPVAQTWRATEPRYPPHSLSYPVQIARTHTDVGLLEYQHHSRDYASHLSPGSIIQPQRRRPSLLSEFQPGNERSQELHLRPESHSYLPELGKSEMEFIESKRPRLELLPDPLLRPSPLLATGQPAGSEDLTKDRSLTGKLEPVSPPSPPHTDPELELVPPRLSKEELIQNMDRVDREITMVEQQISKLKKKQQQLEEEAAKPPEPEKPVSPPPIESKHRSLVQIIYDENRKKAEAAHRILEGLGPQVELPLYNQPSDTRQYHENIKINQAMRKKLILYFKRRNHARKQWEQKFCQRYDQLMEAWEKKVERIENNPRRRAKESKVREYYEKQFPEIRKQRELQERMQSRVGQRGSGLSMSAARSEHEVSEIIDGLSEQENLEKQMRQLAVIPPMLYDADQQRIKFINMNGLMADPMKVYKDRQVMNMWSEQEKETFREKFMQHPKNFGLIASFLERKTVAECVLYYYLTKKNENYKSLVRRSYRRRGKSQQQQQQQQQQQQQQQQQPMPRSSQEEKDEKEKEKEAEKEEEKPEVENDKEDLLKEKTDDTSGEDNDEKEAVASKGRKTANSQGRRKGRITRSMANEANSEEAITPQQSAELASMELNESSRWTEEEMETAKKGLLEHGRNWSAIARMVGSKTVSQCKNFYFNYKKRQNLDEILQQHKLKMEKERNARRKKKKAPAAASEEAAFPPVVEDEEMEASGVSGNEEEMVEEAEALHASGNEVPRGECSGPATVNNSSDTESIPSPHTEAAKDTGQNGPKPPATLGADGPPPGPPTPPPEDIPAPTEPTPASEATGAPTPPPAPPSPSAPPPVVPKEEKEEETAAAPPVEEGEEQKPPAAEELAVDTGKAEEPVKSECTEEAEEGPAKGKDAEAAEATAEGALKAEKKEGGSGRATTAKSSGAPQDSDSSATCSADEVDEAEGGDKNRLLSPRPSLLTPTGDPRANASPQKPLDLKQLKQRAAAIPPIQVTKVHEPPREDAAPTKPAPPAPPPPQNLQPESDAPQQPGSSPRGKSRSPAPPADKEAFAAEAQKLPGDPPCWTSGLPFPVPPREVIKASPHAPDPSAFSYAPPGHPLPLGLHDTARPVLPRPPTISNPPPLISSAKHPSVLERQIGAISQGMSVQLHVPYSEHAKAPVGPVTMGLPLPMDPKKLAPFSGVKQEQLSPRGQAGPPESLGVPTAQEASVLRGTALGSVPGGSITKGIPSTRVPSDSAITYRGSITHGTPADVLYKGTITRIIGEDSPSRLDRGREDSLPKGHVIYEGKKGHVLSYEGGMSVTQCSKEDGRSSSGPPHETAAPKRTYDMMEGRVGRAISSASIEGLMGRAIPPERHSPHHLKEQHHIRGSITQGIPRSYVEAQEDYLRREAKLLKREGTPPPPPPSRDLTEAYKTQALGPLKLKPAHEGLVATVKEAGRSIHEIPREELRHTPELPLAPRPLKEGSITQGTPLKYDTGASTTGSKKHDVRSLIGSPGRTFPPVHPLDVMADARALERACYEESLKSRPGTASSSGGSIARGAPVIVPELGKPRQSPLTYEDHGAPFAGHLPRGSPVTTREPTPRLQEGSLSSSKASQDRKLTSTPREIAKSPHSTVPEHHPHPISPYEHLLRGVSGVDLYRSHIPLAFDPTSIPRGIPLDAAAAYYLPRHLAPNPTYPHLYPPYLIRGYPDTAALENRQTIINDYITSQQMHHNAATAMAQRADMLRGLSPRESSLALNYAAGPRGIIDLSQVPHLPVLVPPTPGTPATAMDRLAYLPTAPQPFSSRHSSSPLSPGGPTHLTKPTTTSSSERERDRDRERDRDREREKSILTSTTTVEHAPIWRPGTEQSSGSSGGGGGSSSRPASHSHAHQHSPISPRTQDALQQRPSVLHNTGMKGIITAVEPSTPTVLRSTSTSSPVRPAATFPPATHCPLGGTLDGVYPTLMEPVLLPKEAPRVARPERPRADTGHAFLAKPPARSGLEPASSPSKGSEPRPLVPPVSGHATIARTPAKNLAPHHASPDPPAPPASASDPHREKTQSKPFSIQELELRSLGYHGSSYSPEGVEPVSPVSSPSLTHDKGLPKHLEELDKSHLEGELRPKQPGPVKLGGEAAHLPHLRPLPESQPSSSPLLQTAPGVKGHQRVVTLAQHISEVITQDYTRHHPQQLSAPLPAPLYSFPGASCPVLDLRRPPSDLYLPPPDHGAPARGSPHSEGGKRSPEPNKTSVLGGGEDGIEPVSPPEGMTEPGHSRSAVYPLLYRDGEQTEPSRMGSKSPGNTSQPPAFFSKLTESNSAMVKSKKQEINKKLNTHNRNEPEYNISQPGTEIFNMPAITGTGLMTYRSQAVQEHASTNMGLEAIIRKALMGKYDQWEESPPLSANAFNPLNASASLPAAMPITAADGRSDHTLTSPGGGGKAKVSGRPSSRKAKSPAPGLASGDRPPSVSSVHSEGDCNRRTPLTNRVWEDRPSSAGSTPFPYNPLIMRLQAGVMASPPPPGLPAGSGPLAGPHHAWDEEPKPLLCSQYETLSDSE

[6] = Drug uptake in human OE33 cells assessed as increase in fluorescence intensity at 1.25 uM measured for every 10 sec for 30 mins by fluorescence based assay; format: ADME, cell-based; settings: oe33, 0.5 h; how it was run: as §2
[7] = target: T2, Histone deacetylase (Homo sapiens); experiment: Inhibition of HDAC in human OE33 cells assessed as increase in histone H3 acetylation at 2.25 uM incubated for 48 hrs by Western blot analysis; format: cell-based; how it was run: as §3
[8] = Drug uptake in human OE33 cells assessed as cytoplasmic retention at 1.25 uM measured after 30 mins by RFP-tagged histone H2B staining based confocal microscopy; format: ADME, cell-based; settings: oe33, 0.5 h
How it was run: (§4)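 Cells transfected with cDNA for histone H2B–RFP (DNA:reagent 1:1), then incubated 30 min with 1.25 µM compound. Imaged by confocal microscopy with 63× objective and 405 nm excitation.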

Histone deacetylase 1 = Histone deacetylase 1 (Homo sapiens, UniProt Q13547); experiment: Inhibition of recombinant human full length C-terminal Flag/His-tagged HDAC1 expressed in baculovirus infected Sf9 cells using ZMAL as substrate incubated for 90 mins by fluorometric method
Sequence of Histone deacetylase 1 (Q13547 whole entry): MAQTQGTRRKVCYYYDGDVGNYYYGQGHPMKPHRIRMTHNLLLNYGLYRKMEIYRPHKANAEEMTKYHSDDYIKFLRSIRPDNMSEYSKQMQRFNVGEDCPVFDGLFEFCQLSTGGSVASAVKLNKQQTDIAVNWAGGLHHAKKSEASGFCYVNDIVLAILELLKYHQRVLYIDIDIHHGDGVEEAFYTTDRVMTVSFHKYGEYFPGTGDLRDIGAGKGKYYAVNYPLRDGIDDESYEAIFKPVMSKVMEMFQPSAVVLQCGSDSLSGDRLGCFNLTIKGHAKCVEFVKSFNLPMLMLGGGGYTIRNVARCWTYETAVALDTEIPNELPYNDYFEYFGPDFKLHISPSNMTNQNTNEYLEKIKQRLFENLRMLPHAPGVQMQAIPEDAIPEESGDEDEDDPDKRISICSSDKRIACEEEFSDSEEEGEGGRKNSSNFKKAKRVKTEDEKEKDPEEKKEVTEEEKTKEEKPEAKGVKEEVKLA

[9] = Drug uptake in human OE33 cells assessed as cytoplasmic retention at 1.25 uM measured after 30 mins by RFP-tagged histone H2B staining based confocal microscopy; settings: oe33, 30 min
[10] = Drug uptake in human OE19 cells assessed as cytoplasmic retention at 1.25 uM measured after 30 mins by RFP-tagged histone H2B staining based confocal microscopy; settings: oe19, 30 min
[11] = Drug uptake in human OE19 cells assessed as increase in fluorescence intensity at 1.25 uM measured after 15 mins by microscopic method; format: ADME, cell-based; settings: oe19, 0.25 h; how it was run: as §2
Histone deacetylase 2 = Histone deacetylase 2 (Homo sapiens, UniProt Q92769); experiment: Inhibition of recombinant human full length C-terminal Flag-tagged HDAC2 expressed in baculovirus infected Sf9 cells using ZMAL as substrate incubated for 90 mins by fluorometric method; format: cell-based
Sequence of Histone deacetylase 2 (Q92769 whole entry): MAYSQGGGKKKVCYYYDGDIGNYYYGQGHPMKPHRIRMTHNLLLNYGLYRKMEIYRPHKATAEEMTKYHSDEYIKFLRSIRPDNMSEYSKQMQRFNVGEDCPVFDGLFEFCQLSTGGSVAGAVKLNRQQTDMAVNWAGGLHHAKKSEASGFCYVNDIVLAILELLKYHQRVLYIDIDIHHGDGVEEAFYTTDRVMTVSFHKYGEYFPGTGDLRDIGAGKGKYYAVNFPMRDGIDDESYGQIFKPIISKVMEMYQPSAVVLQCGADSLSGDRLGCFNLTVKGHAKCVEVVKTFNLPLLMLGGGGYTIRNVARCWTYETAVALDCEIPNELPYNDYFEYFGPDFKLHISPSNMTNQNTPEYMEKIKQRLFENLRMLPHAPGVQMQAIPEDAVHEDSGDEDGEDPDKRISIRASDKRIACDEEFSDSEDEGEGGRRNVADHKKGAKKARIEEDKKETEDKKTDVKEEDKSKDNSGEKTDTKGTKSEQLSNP

[12] = Drug uptake in human OE19 cells assessed as cytoplasmic retention at 1.25 uM measured after 30 mins by RFP-tagged histone H2B staining based confocal microscopy; format: ADME, cell-based; settings: oe19, 0.5 h; how it was run: as §4
[13] = target: T2, Histone deacetylase (Homo sapiens); experiment: Inhibition of HDAC in human OE19 cells assessed as increase in histone H3 acetylation at 6.5 uM incubated for 48 hrs by Western blot analysis; format: cell-based; how it was run: as §3
[14] = target: T2, Histone deacetylase (Homo sapiens); experiment: Inhibition of HDAC in human OE33 cells assessed as increase in histone H3 acetylation at 6.5 uM incubated for 48 hrs by Western blot analysis; format: cell-based; how it was run: as §3
[15] = target: T2, Histone deacetylase (Homo sapiens); experiment: Inhibition of HDAC in human OE19 cells assessed as increase in histone H3 acetylation at 0.6 uM incubated for 48 hrs by Western blot analysis; format: cell-based; how it was run: as §3
[16] = target: T2, Histone deacetylase (Homo sapiens); experiment: Inhibition of HDAC in human OE33 cells assessed as increase in histone H3 acetylation at 0.6 uM incubated for 48 hrs by Western blot analysis; format: cell-based; how it was run: as §3

Drug uptake [1] | Drug uptake [2] | pIC50 [3] | pIC50 [5] | Drug uptake [6] | Drug uptake [8] | pIC50 (Histone deacetylase 1) | Drug uptake [9] | Drug uptake [10] | Drug uptake [11] | pIC50 (Histone deacetylase 2) | Drug uptake [12] | SMILES | GI50 (OE33; Homo sapiens, OE33, 72 h) [nM] | GI50 (OE19; Homo sapiens, OE19, 72 h) [nM] | also measured
– | – | – | – | – | – | – | – | – | – | – | – | O=C(CCCCCCC(=O)Nc1ccccc1)NO [VORINOSTAT] | – | – | GI50 (OE33): 1120 nM; GI50 (OE19): 1420 nM
Active | Active | 7.34 | 7.06 | Active | Active | 7.47 | Active | Active | Active | 7.09 | Active | CN(C)c1cccc2c(S(=O)(=O)N(CCCCCC(=O)NO)CC(=O)NCc3ccccc3)cccc12 | 776 | 925 | inhibition [4]: Active; inhibition [7]: Active
Active | Active | 6.88 | 5.99 | Active | Active | 6.04 | Active | Active | Active | 5.46 | Active | CN(C)c1cccc2c(S(=O)(=O)N(CC(=O)NCc3ccccc3)Cc3ccc(C(=O)NO)cc3)cccc12 | 6230 | 12900 | inhibition [13]: Active; inhibition [14]: Active
Active | Active | < 5.00 | 5.95 | Active | Active | 6.17 | Active | Active | Active | 6.18 | Active | CN(C)c1cccc2c(S(=O)(=O)N(CC(=O)NCc3ccccc3)Cc3ccc(C(=O)Nc4ccccc4N)cc3)cccc12 | 4590 | 9100 | inhibition [15]: Active; inhibition [16]: Active
